{"source": "ChEMBL document CHEMBL5244203", "about": "“Thiadiazolodiazepine analogues as a new class of neuromuscular blocking agents: Synthesis, biological evaluation and molecular modeling study” (Eur J Med Chem, 2017)", "key": {"Rattus norvegicus [1]": {"tested_on": "Rattus norvegicus", "assay": "Neuromuscular blocking activity in Wistar rat tibialis muscle assessed as reduction in electrically-induced twitches by measuring time required for 90% blockage at 100 mg/kg, ip", "assay_type": "functional", "summary_of_the_method": "(§1)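 Male Wistar rats (250 g, N = 4-8 per group) anaesthetized with urethane (25% in water, 1.25 g/kg i.p.). Tracheal cannula with artificial room-air ventilation at 90 breaths/min, 20 c.c./kg. Rectal temperature held at 37 ± 1 °C. Tibialis twitch tension is expressed as % of pre-drug amplitude. Drug is given i.p. in DMSO or water, 1-100 mg/kg; ED50 and 90%-depression dose derived; mean ± S.E.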"}, "Rattus norvegicus [2]": {"tested_on": "Rattus norvegicus", "assay": "Neuromuscular blocking activity in Wistar rat tibialis muscle assessed as reduction in electrically induced twitches at 100 mg/kg, ip in presence of physostigmine", "assay_type": "functional, organism-based"}, "Rattus norvegicus [3]": {"tested_on": "Rattus norvegicus", "assay": "Neuromuscular blocking activity in against electrically-induced twitches in Wistar rat tibialis muscle assessed as time duration of muscle block at 100 mg/kg, ip", "assay_type": "functional", "summary_of_the_method": "as §1"}, "Rattus norvegicus [4]": {"tested_on": "Rattus norvegicus", "assay": "Neuromuscular blocking activity in ip dosed Wistar rat tibialis muscle assessed as reduction in electrically-induced twitches", "assay_type": "functional", "summary_of_the_method": "as §1"}, "Rattus norvegicus [5]": {"tested_on": "Rattus norvegicus", "assay": "Neuromuscular blocking activity in Wistar rat tibialis muscle assessed as reduction in electrically-induced twitches by measuring time of onset at 100 mg/kg, ip", "assay_type": "functional", "summary_of_the_method": "as §1"}, "Rattus norvegicus [6]": {"tested_on": "Rattus norvegicus", "assay": "Neuromuscular blocking activity in Wistar rat tibialis muscle assessed as reduction in electrically-induced twitches by measuring time required for 50% blockage at 100 mg/kg, ip", "assay_type": "functional", "summary_of_the_method": "as §1"}, "Rattus norvegicus [7]": {"tested_on": "Rattus norvegicus", "assay": "Neuromuscular blocking activity in Wistar rat tibialis muscle assessed as reduction in tetanus stimulated muscle twitches at 100 mg/kg, ip", "assay_type": "functional, organism-based", "summary_of_the_method": "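Male Wistar rats (250 g, N = 4-8 per group) anaesthetised with urethane (1.25 g/kg i.p.), tracheally cannulated and ventilated with room air at 90 breaths/min. Tibialis twitch tension recorded with body temperature kept at 37 ± 1 °C. Tetanus given at 30 Hz for 5-10 s. Drug given i.p. in DMSO or water at 1-100 mg/kg. Twitches expressed as % of pre-drug amplitude.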"}, "Gallus gallus [8]": {"tested_on": "Gallus gallus", "assay": "Neuromuscular blocking activity in ip dosed chicks assessed as induction of spastic paralysis", "assay_type": "functional", "summary_of_the_method": "(§2)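 4-day-old chicks (50 g) receive a single submaximal dose i.p., taken from the rat twitch study (0.15 mmol/kg). The type of paralysis, flaccid or spastic, is noted. The onset of head drop and of complete paralysis is timed after administration. Atracurium and succinylcholine serve as positive controls.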"}, "Gallus gallus [9]": {"tested_on": "Gallus gallus", "assay": "Neuromuscular blocking activity in chicks assessed as induction of spastic paralysis by measuring time of onset of muscle relaxation at 0.15 mmol/Kg, ip administered as single dose", "assay_type": "functional", "summary_of_the_method": "as §2"}, "Gallus gallus [10]": {"tested_on": "Gallus gallus", "assay": "Neuromuscular blocking activity in ip dosed chicks assessed as induction of flaccid paralysis", "assay_type": "functional", "summary_of_the_method": "as §2"}, "Gallus gallus [11]": {"tested_on": "Gallus gallus", "assay": "Neuromuscular blocking activity in chicks assessed as induction of flaccid paralysis by measuring time of onset of muscle relaxation at 0.15 mmol/Kg, ip administered as single dose", "assay_type": "functional", "summary_of_the_method": "as §2"}, "Gallus gallus [12]": {"tested_on": "Gallus gallus", "assay": "Neuromuscular blocking activity in chicks assessed as induction of flaccid paralysis by measuring time of onset of head drop at 0.15 mmol/Kg, ip administered as single dose", "assay_type": "functional", "summary_of_the_method": "as §2"}, "[13]": {"assay": "Toxicity in ip dosed mouse measured for 72 hrs", "assay_type": "organism-based", "details": "in vivo", "summary_of_the_method": "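Male mice, grouped, given i.p. doses of 0.1-5 mmol/kg. Observed continuously for 6 h, then kept under observation for 72 h, with behavioural changes and deaths recorded. Percentage death per dose converted to probits to derive the LD50.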"}, "Rattus norvegicus [14]": {"tested_on": "Rattus norvegicus", "assay": "Reversal of neuromuscular blocking activity in Wistar rat tibialis muscle assessed as time of onset of reversal at 100 mg/kg, ip in presence of physostigmine", "assay_type": "functional"}, "Rattus norvegicus [15]": {"tested_on": "Rattus norvegicus", "assay": "Reversal of neuromuscular blocking activity against electrically induced twitches in Wistar rat tibialis muscle at 100 mg/kg, ip in presence of physostigmine relative to control", "assay_type": "functional"}}, "note": "The source made the active and inactive calls. No cut-off for these calls is given here."}
{"smiles": "C[N+](C)(C)CCOC(=O)CCC(=O)OCC[N+](C)(C)C.[Cl-].[Cl-]", "note": "[SUCCINYLCHOLINE CHLORIDE]", "values": [{"measurement": "Time", "setting": "Rattus norvegicus [1]", "result": 5, "unit": "min"}, {"measurement": "Activity", "setting": "Rattus norvegicus [2]", "result": "inactive"}, {"measurement": "Time", "setting": "Rattus norvegicus [3]", "result": 20, "unit": "min"}, {"measurement": "ED50", "setting": "Rattus norvegicus [4]", "result": 30, "unit": "µmol/kg"}, {"measurement": "Time", "setting": "Rattus norvegicus [5]", "result": 2, "unit": "min"}, {"measurement": "Time", "setting": "Rattus norvegicus [6]", "result": 3, "unit": "min"}, {"measurement": "Activity", "setting": "Rattus norvegicus [7]", "result": "inactive"}, {"measurement": "ED50", "setting": "Gallus gallus [8]", "result": 30, "unit": "µmol/kg"}, {"measurement": "Time", "setting": "Gallus gallus [9]", "result": 0.5, "unit": "min"}]}
{"smiles": "O=C1CCCN2N=C(c3ccc(Br)cc3)SC2=N1", "values": [{"measurement": "ED50", "setting": "Gallus gallus [10]", "result": 150, "unit": "µmol/kg"}, {"measurement": "Time", "setting": "Rattus norvegicus [1]", "result": 10, "unit": "min"}, {"measurement": "Time", "setting": "Gallus gallus [11]", "result": 1, "unit": "min"}, {"measurement": "Time", "setting": "Rattus norvegicus [3]", "result": 70, "unit": "min"}, {"measurement": "ED50", "setting": "Rattus norvegicus [4]", "result": 150, "unit": "µmol/kg"}, {"measurement": "Time", "setting": "Rattus norvegicus [5]", "result": 3, "unit": "min"}, {"measurement": "Time", "setting": "Gallus gallus [12]", "result": 0.25, "unit": "min"}, {"measurement": "Time", "setting": "Rattus norvegicus [6]", "result": 7, "unit": "min"}, {"measurement": "Activity", "setting": "Rattus norvegicus [7]", "result": "Active"}, {"measurement": "LD50 at 72 h", "setting": "[13]", "result": 195, "unit": "mg/kg"}, {"measurement": "Time", "setting": "Rattus norvegicus [14]", "result": 1, "unit": "min"}, {"measurement": "Activity", "setting": "Rattus norvegicus [15]", "result": 100, "unit": "%"}]}
{"smiles": "COc1ccc(CC2c3cc(OC)c(OC)cc3CC[N+]2(C)CCC(=O)OCCCCCOC(=O)CC[N+]2(C)CCc3cc(OC)c(OC)cc3C2Cc2ccc(OC)c(OC)c2)cc1OC.O=S(=O)([O-])c1ccccc1.O=S(=O)([O-])c1ccccc1", "note": "(configuration not stated) [ATRACURIUM BESYLATE]", "values": [{"measurement": "ED50", "setting": "Gallus gallus [10]", "result": 16, "unit": "µmol/kg"}, {"measurement": "Time", "setting": "Rattus norvegicus [1]", "result": 12, "unit": "min"}, {"measurement": "Time", "setting": "Gallus gallus [11]", "result": 10, "unit": "min"}, {"measurement": "Time", "setting": "Rattus norvegicus [3]", "result": 30, "unit": "min"}, {"measurement": "ED50", "setting": "Rattus norvegicus [4]", "result": 16, "unit": "µmol/kg"}, {"measurement": "Time", "setting": "Rattus norvegicus [5]", "result": 5, "unit": "min"}, {"measurement": "Time", "setting": "Gallus gallus [12]", "result": 5, "unit": "min"}, {"measurement": "Time", "setting": "Rattus norvegicus [6]", "result": 8, "unit": "min"}, {"measurement": "Activity", "setting": "Rattus norvegicus [7]", "result": "Active"}, {"measurement": "Time", "setting": "Rattus norvegicus [14]", "result": 2, "unit": "min"}, {"measurement": "Activity", "setting": "Rattus norvegicus [15]", "result": 100, "unit": "%"}]}
{"smiles": "O=C1CCCN2N=C(c3ccc(F)cc3)SC2=N1", "values": [{"measurement": "ED50", "setting": "Gallus gallus [10]", "result": 300, "unit": "µmol/kg"}, {"measurement": "Time", "setting": "Rattus norvegicus [1]", "result": 28, "unit": "min"}, {"measurement": "Time", "setting": "Gallus gallus [11]", "result": 15, "unit": "min"}, {"measurement": "Activity", "setting": "Rattus norvegicus [2]", "result": "inactive"}, {"measurement": "Time", "setting": "Rattus norvegicus [3]", "result": 110, "unit": "min"}, {"measurement": "ED50", "setting": "Rattus norvegicus [4]", "result": 360, "unit": "µmol/kg"}, {"measurement": "Time", "setting": "Rattus norvegicus [5]", "result": 10, "unit": "min"}, {"measurement": "Time", "setting": "Gallus gallus [12]", "result": 11, "unit": "min"}, {"measurement": "Time", "setting": "Rattus norvegicus [6]", "result": 18, "unit": "min"}, {"measurement": "Activity", "setting": "Rattus norvegicus [7]", "result": "Active"}]}
